Here are results for 14 compounds from ChEMBL document CHEMBL2396594, “Designing allosteric regulators of thrombin. Exosite 2 features multiple subsites that can be targeted by sulfated small molecules for inducing inhibition” (J Med Chem, 2013).

The source made the active and inactive calls. The rule behind the calls is not given here. Where a SMILES comes first, the peptide text is derived from it. [ ]: non-standard residue; d: D form. pY = N[C@@H](Cc1ccc(OP(=O)(O)O)cc1)C(=O)O Bounds are passed on as bounds.

Test [1] deals with Coagulation factor X (Homo sapiens) (UniProt P00742). The experiment in a line: Inhibition of human factor 10a at 365 uM.
Sequence of Coagulation factor X (Homo sapiens) (P00742 41-179 limits assumed): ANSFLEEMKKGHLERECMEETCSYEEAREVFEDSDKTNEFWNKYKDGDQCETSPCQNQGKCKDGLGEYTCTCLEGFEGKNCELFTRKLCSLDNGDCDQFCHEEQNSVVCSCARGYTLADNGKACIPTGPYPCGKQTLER
Sequence of Coagulation factor X (Homo sapiens) (P00742 235-488 limits assumed): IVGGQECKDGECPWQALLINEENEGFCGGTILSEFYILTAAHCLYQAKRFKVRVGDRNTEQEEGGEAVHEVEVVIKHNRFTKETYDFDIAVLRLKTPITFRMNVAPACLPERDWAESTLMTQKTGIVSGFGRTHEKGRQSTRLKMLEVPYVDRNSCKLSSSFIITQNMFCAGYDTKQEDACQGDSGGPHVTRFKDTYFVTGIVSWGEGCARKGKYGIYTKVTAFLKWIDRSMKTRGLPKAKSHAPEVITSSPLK
The species entered for test [2] is Homo sapiens. The experiment in a line: Inhibition of human plasma alpha-thrombin assessed as spectrozyme TH hydrolysis at 1 to 900 uM preincubated for 10 mins by spectrophotometric analysis relative to control. It is filed as cell-free. Summed up: (§1)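 Human plasma α-thrombin (5 nM final) with inhibitor (1−900 μM final) in 20 mM Tris-HCl pH 7.4, 100 mM NaCl, 2.5 mM CaCl2, 0.1% PEG8000, PEG20000-coated cuvettes, 10 min. Spectrozyme TH then added (30 μM final). Initial rate from A405 increase. Residual activity fitted by logistic equation with floating Hill slope, Y0, YM to give IC50.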

A short description of test [3]: (§2) Inhibition of human plasma alpha-thrombin assessed as spectrozyme TH hydrolysis preincubated for 10 mins by spectrophotometric analysis. It is filed as cell-free. Summed up:
as §1

The species named for test [4] is Homo sapiens. The test is described as §2. It is filed as cell-free. In short, it runs like this:
as §1

Test [5] concerns the target Prothrombin (Homo sapiens, UniProt P00734). The test can be described thus: Binding affinity to thrombin exosite-2 (unknown origin).
The species entered for test [6] is Homo sapiens. The test can be described thus: Binding affinity to human plasma alpha-thrombin exosite-2 using spectrozyme TH as substrate after overnight incubation at 25 degC by spectrophotometric analysis. It is filed as cell-free.

For the compound `CCOC(=O)c1c(C)oc2cc(OC)c(OCc3oc4cc(OC)c(OCc5oc6cc(OC)c(OS(=O)(=O)O)cc6c5C(=O)OC)cc4c3C(=O)OCC)cc12`, in test [1], the inhibition entry was “inactive”. Moreover, the Efficacy in test [2] was 39%. Further, the IC50 in test [3] (read-out: IC50) was 2 µM; in test [3] (read-out: pIC50 (converted)), 2.04 µM.

Turning to `N=C(N)NCCC[C@H](NC(=O)[C@@H]1CCCN1C(=O)[C@H](N)Cc1ccccc1)C(=O)CCl`, the inhibition result in test [4] was “Active”.

On to `CCOC(=O)c1c(COc2cc3c(C(=O)O)c(C)oc3cc2OC)oc2cc(OC)c(OCc3oc4cc(OC)c(OS(=O)(=O)O)cc4c3C(=O)OCC)cc12`, for which the inhibition result in test [1] is “inactive”. Besides, the Efficacy in test [2] was determined as 49%. In addition, the IC50 in test [3] (read-out: IC50) was 66 µM; in test [3] (read-out: pIC50 (converted)), 66.1 µM.

With `CCOC(=O)c1c(C)oc2cc(OC)c(OCc3oc4cc(OC)c(OCc5oc6cc(OC)c(OCc7oc8cc(OC)c(OS(=O)(=O)O)cc8c7C(=O)OCC)cc6c5C(=O)OCC)cc4c3C(=O)OCC)cc12`, the IC50 in test [3] (read-out: IC50) and in test [3] (read-out: pIC50 (converted)) was 158 µM in each case.

`CCOC(=O)c1c(C)oc2cc(OC)c(OCc3oc4cc(OC)c(OCc5oc6cc(OC(C)C)c(OS(=O)(=O)O)cc6c5C(=O)OCC)cc4c3C(=O)OCC)cc12`: in test [1], the inhibition entry is “inactive”. Further, in test [2], the Efficacy stood at 26%. Also, the IC50 is 99 µM in test [3] (read-out: IC50) and 100 µM in test [3] (read-out: pIC50 (converted)).

On to `CCOC(=O)c1c(C)oc2cc(OC)c(OCc3oc4cc(OC)c(OCc5oc6cc(OCC)c(OS(=O)(=O)O)cc6c5C(=O)OCC)cc4c3C(=O)OCC)cc12`, for which the inhibition result in test [1] was “inactive”. Further, the Efficacy in test [2] turned out to be 43%. In addition, the IC50 in test [3] (read-out: IC50) is 5.8 µM; in test [3] (read-out: pIC50 (converted)), 5.89 µM.

In turn, `CC(C)C[C@H](NC(=O)[C@H](CC(=O)O)NC(=O)[C@H](CC(=O)O)NC(=O)[C@H](CCC(=O)O)NC(=O)[C@@H]1CCCN1C(=O)[C@H](Cc1ccc(OP(=O)(O)O)cc1)NC(=O)[C@H](CC(C)C)NC(=O)[C@H](CO)NC(=O)[C@H](CC(=O)O)NC(=O)[C@H](Cc1ccc(OP(=O)(O)O)cc1)NC(=O)[C@H](CCC(=O)O)NC(=O)[C@@H](NC(=O)[C@H](CCC(=O)O)NC(=O)[C@H](C)NC(=O)[C@@H]1CCCN1C(=O)[C@H](Cc1cnc[nH]1)NC(=O)[C@H](CCC(=O)O)NC(=O)[C@@H]1CCCN1C(=O)[C@H](CCCNC(=N)N)NC(=O)[C@@H](N)C(C)C)[C@@H](C)O)C(=O)O` (H-VRPEHPAETE[pY]DSL[pY]PEDDL-OH) registered a K in test [5] of 0.6 µM.

On to `C=CCOC(=O)c1c(C)oc2cc(OC)c(OCc3oc4cc(OC)c(OCc5oc6cc(OC)c(OS(=O)(=O)O)cc6c5C(=O)OCC)cc4c3C(=O)OCC)cc12`, for which the Efficacy in test [2] was 53%. The IC50 in test [3] (read-out: IC50) is 31 µM; in test [3] (read-out: pIC50 (converted)), 30.9 µM.

`CCOC(=O)c1c(C)oc2cc(OC)c(OCc3oc4cc(OC)c(OCc5oc6cc(OC)c(OCc7oc8cc(OC)c(OS(=O)(=O)C(C)(C)C)cc8c7C(=O)OCC)cc6c5C(=O)OCC)cc4c3C(=O)OCC)cc12`: the inhibition result in test [1] was “inactive”.

In the case of `CCOC(=O)c1c(COc2cc3c(C(=O)OCC)c(COc4cc5c(C(=O)O)c(C)oc5cc4OC)oc3cc2OC)oc2cc(OC)c(O)cc12`, the inhibition entry in test [1] is “inactive”. The IC50 in test [3] (read-out: IC50) was greater than 500 µM.

As for `CCOC(=O)c1c(C)oc2cc(OC)c(OCc3oc4cc(OC)c(OCc5oc6cc(OC)c(OS(=O)(=O)O)cc6c5C(=O)OC(C)(C)C)cc4c3C(=O)OCC)cc12`, the inhibition entry in test [1] is “inactive”. Further, the Efficacy in test [2] worked out at 94%. Besides, the IC50 in test [3] (read-out: IC50) is 165 µM; in test [3] (read-out: pIC50 (converted)), 166 µM.

For the compound `O=C(O)C1=C[C@H](O)[C@@H](OS(=O)(=O)O)[C@H](O[C@H]2[C@H](O)[C@@H](NS(=O)(=O)O)[C@@H](O[C@H]3[C@H](O)[C@@H](OS(=O)(=O)O)[C@H](O[C@H]4[C@H](O)[C@@H](NS(=O)(=O)O)[C@@H](O[C@H]5[C@H](O)[C@@H](OS(=O)(=O)O)[C@H](O[C@H]6[C@H](O)[C@@H](NS(=O)(=O)O)[C@@H](O[C@H]7[C@H](O)[C@@H](OS(=O)(=O)O)[C@H](O[C@H]8[C@H](O)[C@@H](NS(=O)(=O)O)[C@@H](O)O[C@@H]8COS(=O)(=O)O)O[C@H]7COS(=O)(=O)O)O[C@@H]6COS(=O)(=O)O)O[C@H]5COS(=O)(=O)O)O[C@@H]4COS(=O)(=O)O)O[C@H]3COS(=O)(=O)O)O[C@@H]2COS(=O)(=O)O)O1`, in test [6], the K is 2.7 µM.

Turning to `CCOC(=O)c1c(C)oc2cc(OC)c(OCc3oc4cc(OC)c(OCc5oc6cc(OC)c(OS(=O)(=O)O)cc6c5C(=O)OCCOC)cc4c3C(=O)OCC)cc12`, the inhibition entry in test [1] was “inactive”. In test [3] (read-out: IC50), the IC50 is greater than 500 µM.

On to `CCOC(=O)c1c(C)oc2cc(OC)c(OCc3oc4cc(OC)c(OCc5oc6cc(OS(=O)(=O)O)c(OC)cc6c5C(=O)OCC)cc4c3C(=O)OCC)cc12`, for which, in test [2], the Efficacy amounted to 91%. For the same compound, the IC50 is 154 µM in test [3] (read-out: IC50) and 155 µM in test [3] (read-out: pIC50 (converted)).
